Measurements gathered from unrelated publications.
Each line is one published result; the experiments were not run side by side.
Route: oral

| SMILES | test system | conditions | bioavailability [%] |
| --- | --- | --- | --- |
| Cc1cc(-c2ccnc3[nH]cc(F)c23)cc(F)c1[C@@]1(O)[C@H](C)CN(C2CCS(=O)(=O)CC2)C[C@@H]1C | male CD-1 mouse, plasma | 3 mg/kg | 37.7 |
| NCc1ccc(-c2nn(Cc3ccccc3)c3ccccc23)o1 | male CD-1 mouse, plasma | 10 mg/kg | 34 |
| Cc1nc2ccc(OCc3ccc(C(F)(F)F)cc3)cc2[nH]1 | male BALB/c mouse, plasma | 10 mg/kg | 35 |
| Cc1ccc(OCC(=O)N[C@@H](Cc2c[nH]c3ccccc23)C(=O)OC(C)C)cc1 | male Sprague-Dawley mouse, plasma | 20 mg/kg | 39 |
| O=C1CCC(N2Cc3cc(C4CCN(Cc5ccccc5)CC4)ccc3C2=O)C(=O)N1 (centres unmarked) | male CD-1 mouse, plasma | 3 mg/kg | 63.8 |
| C=CCn1c(=O)c2cnc(Nc3ccc(N4CCN(C)CC4)cc3)nc2n1-c1ccc2c(n1)[C@@](O)(CC)CC2 | mouse, plasma | 60 mg/kg | 98 |
| CC(C)[C@@H](CS(=O)(=O)C(C)C)N1C(=O)[C@@](C)(CC(=O)O)C[C@H](c2cccc(Cl)c2)[C@H]1c1ccc(Cl)cc1 | FVB mouse, plasma | 20 mg/kg, single dose | 16 |
| Oc1ccc([C@@H]2Oc3ccc(O)cc3[C@@H]3CCC[C@@H]32)cc1 | male C57BL/6 mouse, plasma | 10 mg/kg | 14 |
| FC(F)(F)CN1CC(n2cc(Oc3ccn4nc(Cl)cc4n3)cn2)C1 | FVB mouse, blood | single dose | 46 |
| OCc1ccc(-c2nn(Cc3ccccc3)c3ccccc23)o1 | male CD-1 mouse, plasma | 10 mg/kg | 11 |
| COCC(=O)N1CCc2[nH]c3c(Cl)c(Cl)ccc3c2[C@@H]1C | C57BL/6 mouse, blood | 20 mg/kg | 12.5 |
| CCOC(=O)C1=C(CN2CCC[C@@H]2C(=O)Nc2ccc(B(O)O)cc2)NC(c2nccs2)=N[C@H]1c1ccc(F)cc1Br | CD-1 mouse, plasma | 10 mg/kg | 10.4 |
| Cc1cc(-c2ccnc3[nH]cc(F)c23)cc(F)c1[C@@]1(O)[C@H](C)CN(C(=O)CN)C[C@@H]1C | male CD-1 mouse, plasma | 3 mg/kg | 30.7 |
| CN(C)C(=O)c1cc2cnc(Nc3ccc(-c4ccc5c(=O)cc(N6CCOCC6)oc5c4)cc3)nc2n1C1CCCC1.Cl | BALB/c mouse, plasma | 20 mg/kg | 29 |
